In series [1] the test system is Plasmodium falciparum. The series is described as follows: Inhibition of Plasmodium falciparum HGPRT using PRib-PP as the substrate at 50 uM by spectrophotometric method.
Series [2] addresses T1, Hypoxanthine-guanine phosphoribosyltransferase (Homo sapiens, UniProt P00492).
T1 sequence (P00492 whole entry): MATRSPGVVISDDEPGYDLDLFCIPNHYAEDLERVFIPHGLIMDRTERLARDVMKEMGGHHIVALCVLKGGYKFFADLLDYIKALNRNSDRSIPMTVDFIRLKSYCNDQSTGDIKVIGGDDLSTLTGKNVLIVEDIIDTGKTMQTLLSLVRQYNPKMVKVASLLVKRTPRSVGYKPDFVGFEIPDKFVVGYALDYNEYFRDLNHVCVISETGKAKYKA
The series is described as follows: Inhibition of human HGPRT using PRib-PP as the substrate by spectrophotometric method. In outline: (§1)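 Enzyme assays in 0.1 M Tris-HCl, 10 mM MgCl2, pH 7.4. Guanine fixed at 49 µM as non-variable substrate; PRib-PP varied 20-1400 µM at fixed inhibitor concentration; Hanes' plots. Ki from Km(app) = Km[1+[I]/Ki], assuming competitive inhibition; for Ki <2 µM, Km(app) measured at three inhibitor concentrations.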

Series [3] is described as follows: Cytotoxicity against human A549 cells after 4 days by Coulter counting method. The format is cell-based. In outline: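 Human lung carcinoma A549 cells seeded at 7500 cells/well, compounds added next day in serial dilutions; 4 days at 37°C, then cells trypsinized and counted. CC50 = concentration giving 50% inhibition of proliferation versus no-compound control, derived by extrapolation assuming semi-log dose-response.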

Series [4] deals with Plasmodium falciparum. Put plainly: Inhibition of Plasmodium falciparum HGPRT using PRib-PP as the substrate at 33 uM by spectrophotometric method.
A short description of series [5]: Inhibition of Plasmodium falciparum HGPRT using PRib-PP as the substrate by spectrophotometric method. In short, it runs like this: as §1
The test system of series [6] is Plasmodium falciparum. Put plainly: Antimalarial activity against chloroquine and pyrimethamine-resistant Plasmodium falciparum W2 infected in type O+ human RBC assessed as reduction in [3H]hypoxanthine incorporation preincubated for 48 hrs followed by [3H]hypoxanthine addition measured after 96 hrs. Type of series: functional. In short, it runs like this:
(§2)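 Ring-stage synchronized cultures (>90% early trophozoite, D-sorbitol) at 0.5% parasitemia, 2% hematocrit in hypoxanthine-free RPMI-1640-LPLF with 10% human plasma, 37°C under 5% O2/5% CO2/90% N2. Ten 2-fold serial dilutions of prodrug for 96 h. [3H]-hypoxanthine (0.2 μCi/well) added at ~48 h. IC50 from non-linear regression of incorporation versus log concentration. Mean (±SD) of at least two independent experiments.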

Series [7] deals with Plasmodium falciparum. Put plainly: Antimalarial activity against Plasmodium falciparum D6 infected in type O+ human RBC assessed as reduction in [3H]hypoxanthine incorporation preincubated for 48 hrs followed by [3H]hypoxanthine addition measured after 96 hrs. The format is functional. In short, it runs like this:
as §2

Series [8] in a line: Selectivity index, ratio of CC50 for human A549 cells to IC50 for Plasmodium falciparum D6. Type of series: toxicity. The conditions noted are these: read-out: Ratio CC50/IC50. In outline:
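Ratio CC50/IC50. CC50: A549 cells, 4-day proliferation, Coulter counting. IC50: Pf D6 ring-stage cultures, 0.5% parasitemia, 2% hematocrit, hypoxanthine-free medium, ten 2-fold dilutions of phosphoramidate prodrugs for 96 h; [3H]-hypoxanthine added at ~48 h; IC50 by non-linear regression; at least two independent experiments, mean ±SD.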

SMILES strings stand for the structures. Activity calls are given as the source filed them. The rule behind the calls is not given here.

The term Ki denotes the equilibrium dissociation constant of an inhibitor or competing ligand from its target. Low readings indicate a stronger hold on the target, high ones a looser hold on the target. In general, CC50 refers to the concentration that lowers cell viability or growth by half. A low value points to greater toxicity to the cells. By IC50 is commonly meant the concentration that inhibits the measured activity by half.

For `O=c1[nH]cnc2c1nc(Br)n2CC(COCCP(=O)(O)O)COCP(=O)(O)O` (stereo not given), the inhibition entry with Plasmodium falciparum [1] was “inactive”. The compound further came in with a Ki in series [2] of 2.5 µM.

Turning to `CCOC(=O)[C@H](Cc1ccccc1)NP(=O)(CCOCC(COCP(=O)(N[C@@H](Cc1ccccc1)C(=O)OCC)N[C@@H](Cc1ccccc1)C(=O)OCC)Cn1ccc2c(=O)[nH]cnc21)N[C@@H](Cc1ccccc1)C(=O)OCC` (stereo not given in full), it took 20 µM to reach half-maximal cytotoxicity in series [3] (CC50 at 96 h).

As to `O=c1[nH]cnc2c1ncn2CC(COCCP(=O)(O)O)OCCP(=O)(O)O` (stereo not given), in the series with Plasmodium falciparum [4], the inhibition entry was “inactive”. In addition, affinity in series [2] was put at a Ki of 0.7 µM.

For `Nc1nc2c(ccn2CC(COCCP(=O)(O)O)COCP(=O)(O)O)c(=O)[nH]1` (stereo not given), the results for the Ki in series [5] and in series [2] were 4 µM and 0.1 µM, respectively.

For `Nc1nc2c(nc(Br)n2CC(COCCP(=O)(O)O)OCCP(=O)(O)O)c(=O)[nH]1` (stereo not given), the Ki in series [5] was 0.9 µM; in series [2], 0.4 µM.

Turning to `CCOC(=O)[C@H](Cc1ccccc1)NP(=O)(CCOCC(Cn1cnc2c(=O)[nH]cnc21)OCCP(=O)(N[C@@H](Cc1ccccc1)C(=O)OCC)N[C@@H](Cc1ccccc1)C(=O)OCC)N[C@@H](Cc1ccccc1)C(=O)OCC` (stereo not given in full), the figures for the IC50 in the series on Plasmodium falciparum [6] and with Plasmodium falciparum [7] were 1.9 µM and 3.6 µM, respectively. In series [8], the selectivity ratio turned out to be 25.

On to `Nc1nc2c(ncn2CC(COCCP(=O)(O)O)COCP(=O)(O)O)c(=O)[nH]1` (stereo not given), for which the results for the Ki in series [5] and in series [2] were 0.07 µM and 0.006 µM, respectively.

With `O=c1[nH]cnc2c1ccn2CC(COCCP(=O)(O)O)COCP(=O)(O)O` (stereo not given), the values for the Ki in series [5] and in series [2] were 6 µM and 4.6 µM, respectively.

Take `CCOC(=O)[C@H](Cc1ccccc1)NP(=O)(CCOCC(COCP(=O)(N[C@@H](Cc1ccccc1)C(=O)OCC)N[C@@H](Cc1ccccc1)C(=O)OCC)Cn1c(Br)nc2c(=O)[nH]cnc21)N[C@@H](Cc1ccccc1)C(=O)OCC` (stereo not given in full): in series [3], the midpoint of cytotoxicity, the CC50 at 96 h, lay at 36 µM.

In series [3], `CCOC(=O)[C@H](Cc1ccccc1)NP(=O)(CCOCC(COCP(=O)(N[C@@H](Cc1ccccc1)C(=O)OCC)N[C@@H](Cc1ccccc1)C(=O)OCC)Cn1ccc2c(=O)[nH]c(N)nc21)N[C@@H](Cc1ccccc1)C(=O)OCC` (stereo not given in full) came in with a CC50 at 96 h of 106 µM. For the same compound, the IC50 in the series with Plasmodium falciparum [6] is 6.5 µM; in the series with Plasmodium falciparum [7] it was 1.8 µM. Moreover, the selectivity ratio in series [8] was determined as 59.

As for `O=c1[nH]cnc2c1ncn2CC(COCCP(=O)(O)O)COCP(=O)(O)O` (stereo not given), the inhibition constant (Ki) in series [5] was 3 µM; in series [2], 1.8 µM.

Regarding `CCOC(=O)[C@H](Cc1ccccc1)NP(=O)(CCOCC(COCP(=O)(N[C@@H](Cc1ccccc1)C(=O)OCC)N[C@@H](Cc1ccccc1)C(=O)OCC)Cn1c(Br)nc2c(=O)[nH]c(N)nc21)N[C@@H](Cc1ccccc1)C(=O)OCC` (stereo not given in full), in series [3], it took 151 µM to reach half-maximal cytotoxicity (CC50 at 96 h). The IC50 amounted to 8.3 µM in the series on Plasmodium falciparum [6] and 5.6 µM in the series on Plasmodium falciparum [7]. Besides, the selectivity ratio in series [8] worked out at 27.

`CCOC(=O)[C@H](Cc1ccccc1)NP(=O)(CCOCC(COCP(=O)(N[C@@H](Cc1ccccc1)C(=O)OCC)N[C@@H](Cc1ccccc1)C(=O)OCC)Cn1cnc2c(=O)[nH]c(N)nc21)N[C@@H](Cc1ccccc1)C(=O)OCC` (stereo not given in full): half-maximal cytotoxicity in series [3] (CC50 at 96 h) was put at 212 µM. Besides, the figures for the IC50 in the series on Plasmodium falciparum [6] and with Plasmodium falciparum [7] were 7.4 µM and 5.7 µM, respectively. The selectivity ratio in series [8] stood at 37.

Compound `Nc1nc2c(ncn2CC(COCCP(=O)(O)O)OCCP(=O)(O)O)c(=O)[nH]1` (stereo not given) came in with a Ki in series [5] of 0.5 µM.

In series [3], `CCOC(=O)[C@H](Cc1ccccc1)NP(=O)(CCOCC(COCP(=O)(N[C@@H](Cc1ccccc1)C(=O)OCC)N[C@@H](Cc1ccccc1)C(=O)OCC)Cn1cnc2c(=O)[nH]cnc21)N[C@@H](Cc1ccccc1)C(=O)OCC` (stereo not given in full) yielded a CC50 at 96 h of 82 µM. The half-maximal inhibitory concentration (IC50) amounted to 3.2 µM in the series on Plasmodium falciparum [6] and 1.4 µM in the series on Plasmodium falciparum [7]. Moreover, in series [8], the selectivity ratio was found to be 59.

With `CCOC(=O)[C@H](Cc1ccccc1)NP(=O)(CCOCC(Cn1c(Br)nc2c(=O)[nH]c(N)nc21)OCCP(=O)(N[C@@H](Cc1ccccc1)C(=O)OCC)N[C@@H](Cc1ccccc1)C(=O)OCC)N[C@@H](Cc1ccccc1)C(=O)OCC` (stereo not given in full), it took 188 µM to reach half-maximal cytotoxicity in series [3] (CC50 at 96 h).

With `O=c1[nH]cnc2c1ncn2CC(COCP(=O)(O)O)COCP(=O)(O)O`, the inhibition constant Ki in series [5] turned out to be 5 µM.

For the compound `Nc1nc2c(nc(Br)n2CC(COCCP(=O)(O)O)COCP(=O)(O)O)c(=O)[nH]1` (stereo not given), the Ki in series [5] came out at 2 µM; in series [2], 0.1 µM.

For the origin of these results see ChEMBL document CHEMBL4038349, “Synthesis and Evaluation of Asymmetric Acyclic Nucleoside Bisphosphonates as Inhibitors of Plasmodium falciparum and Human Hypoxanthine-Guanine-(Xanthine) Phosphoribosyltransferase” (J Med Chem, 2017).
